The subject of data set [1] is MDA-MB-231. The data set can be described thus: Antitumor activity against human MDA-MB-231 cells xenografted in athymic (nu+/nu+) Balb/C mouse assessed as tumor growth inhibition at 50 mg/kg, ip dosed every 3 days for total of 5 administrations. The format is functional. The conditions noted are these: MDA-MB-231, ip, 72 h, route intraperitoneal, read-out: TGI. In outline:
(§1)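 Tumor fragments or cells were implanted subcutaneously in athymic nude mice. Once tumors were staged to 100−150 mm3, mice were dosed intraperitoneally every 3 days for 5 doses (q3d × 5).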

Data set [2] relates to Mus musculus. Description: Toxicity in human MDA-MB-231 cells xenografted athymic (nu+/nu+) Balb/C mouse assessed as mouse morbidity at 5 to 50 mg/kg, ip dosed every 3 days for total of 5 administrations. The format is organism-based. The arrangement: dose 5-50 mg/kg, route intraperitoneal. The settings on record: in vivo, 72 h. In outline: (§2)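 Nude mice carrying subcutaneous MDA-MB-231 tumors staged to 100−150 mm3 were dosed intraperitoneally q3d × 5. Morbidity and body weight loss were monitored throughout the dosing regimen.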

The subject of data set [3] is MDA-MB-231. The data set can be described thus: Antitumor activity against human MDA-MB-231 cells xenografted in athymic (nu+/nu+) Balb/C mouse assessed as tumor growth inhibition at 20 mg/kg, ip dosed every 3 days for total of 5 administrations. Also noted: dose 20 mg/kg. It counts as functional, organism-based. A digest of the protocol:
as §1

A short description of data set [4]: Mean residence time in Balb/C mouse at 1 mg/kg, iv administered as single dose by LC-MS/MS method. The format is ADME, organism-based. Also noted: dose 1 mg/kg, route intravenous. The conditions noted are these: in vivo. A digest of the protocol:
(§3)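 Mice received one intravenous dose, and parent compound levels in blood were monitored over time. Plasma pharmacokinetic parameters were derived from these concentration–time profiles.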

For data set [5], the system named is Mus musculus. Description: AUClast in Balb/C mouse at 1 mg/kg, iv administered as single dose by LC-MS/MS method. The format is ADME, organism-based, Plasma. The arrangement: time 0 - last, dose 1 mg/kg, route intravenous. The conditions noted are these: in vivo. In outline:
as §3

Data set [6] has as its system MDA-MB-231. The data set can be described thus: Antitumor activity against human MDA-MB-231 cells xenografted in athymic (nu+/nu+) Balb/C mouse assessed as tumor growth inhibition at 5 mg/kg, ip dosed every 3 days for total of 5 administrations. It counts as functional, organism-based. The arrangement: dose 5 mg/kg. In outline: as §1
The subject of data set [7] is Mus musculus. The data set can be described thus: Toxicity in human MDA-MB-231 cells xenografted athymic (nu+/nu+) Balb/C mouse assessed as weight loss at 5 to 50 mg/kg, ip dosed every 3 days for total of 5 administrations. The format is organism-based. Also noted: dose 5-50 mg/kg, route intraperitoneal. The conditions noted are these: in vivo, 72 h. A digest of the protocol: as §2

Data set [8] is described as follows: Volume of distribution at steady state in Balb/C mouse at 1 mg/kg, iv administered as single dose by LC-MS/MS method. The conditions noted are these: in vivo, read-out: Vdss. Also noted: dose 1 mg/kg, route intravenous. It counts as ADME, organism-based. In outline:
as §3

For data set [9], the system named is MDA-MB-231. Description: Antiproliferative activity against human MDA-MB-231 cells assessed as inhibition of cell proliferation after 72 hrs by MTS assay. It counts as functional, cell-based. The conditions noted are these: MDA-MB-231, 72 h.
A short description of data set [10]: Antitumor activity against human A875 cells xenografted in athymic (nu+/nu+) Balb/C mouse assessed as tumor growth inhibition at 50 mg/kg, ip dosed every 3 days for total of 5 administrations. It counts as functional. The settings on record: 72 h, route intraperitoneal, read-out: TGI. A digest of the protocol: as §1
The next data set has as its system A875. The data set can be described thus: Antitumor activity against human A875 cells xenografted in athymic (nu+/nu+) Balb/C mouse assessed as tumor growth inhibition at 50 mg/kg, ip dosed every 3 days for total of 5 administrations and measured on day 12 after last dose. The arrangement: dose 50 mg/kg. It counts as functional, organism-based. A digest of the protocol: as §1

Data set [11] in a line: Half life in Balb/C mouse at 1 mg/kg, iv administered as single dose by LC-MS/MS method. It counts as ADME, organism-based. The arrangement: dose 1 mg/kg, route intravenous. The settings on record: in vivo. In outline:
as §3

The nature of data set [12]: Antiproliferative activity against human A875 cells assessed as inhibition of cell proliferation after 72 hrs by MTS assay. The format is functional, cell-based. The settings on record: A875, 72 h.
Data set [13] is described as follows: Inhibition of XIAP BIR2 (124 to 240 residues) C202A/C213G mutant (unknown origin) incubated for 60 mins by biotinylated SMAC peptide Alpha-screen assay. Also noted: species or system Homo sapiens.
The next data set concerns A549. Description: Antiproliferative activity against human A549 cells assessed as inhibition of cell proliferation after 72 hrs by MTS assay. It counts as functional, cell-based. The conditions noted are these: A549, 72 h.

Consider one compound from ChEMBL document CHEMBL3414571, “The discovery of macrocyclic XIAP antagonists from a DNA-programmed chemistry library, and their optimization to give lead compounds with in vivo antitumor activity” (J Med Chem, 2015).

Structures are written as SMILES. Active and inactive are the calls of the source. The rule behind the calls is not given here.

As for `CN[C@@H](C)C(=O)N[C@H](C(=O)N1C[C@@H]2C[C@H]1C(=O)N[C@@H](Cc1ccc3ccccc3c1)C(=O)N[C@H](C(=O)O)Cc1ccc(cc1)OCc1cn(nn1)[C@H]1C[C@@H](C(=O)N[C@@H](Cc3ccc4ccccc4c3)C(=O)N[C@H](C(=O)O)Cc3ccc(cc3)OCc3cn2nn3)N(C(=O)[C@@H](NC(=O)[C@H](C)NC)C(C)(C)C)C1)C(C)(C)C`, the figures for the inhibition in vivo at 50 mg/kg (in the data set on MDA-MB-231 [1]; in data set [10]) were 78% and 148%, respectively. The Activity result in the data set with Mus musculus [2] and in the data set with Mus musculus [7] was “Non-toxic” each time. Moreover, the TGI result in the data set with MDA-MB-231 [3] and in the data set with MDA-MB-231 [6] was “inactive” throughout. In data set [4], this compound had a mean residence time MRT of 47.4 min. For the same compound, the AUClast with Mus musculus [5] turned out to be 1550 ng·h/mL. Besides, in [8], the Vd was determined as 0.34 L/kg. Moreover, the half-inhibitory concentration (IC50) with MDA-MB-231 [9] is 26 nM; in data set [12] it was 77 nM; in [13], 97 nM; in the data set on A549, greater than 25000 nM. Moreover, the TGI entry with A875 was “Active”. This compound gave a half-life in [11] of 51 min.
